In brackets after ≈: the same amount, converted by molar mass. Blank lines part the entries; values can stand above or below the compound they belong to. Activity calls are given as the source filed them. The calls are words filed in the database; no cut-off is given here. Numbered stars: 1 amine (or outer) side, 2 acyl side, 3 side chain; on linkers, the order of the positions; unused ones are H or OH. Bridge positions count the residues as written; N and C are the ends. Square brackets hold non-standard residues; d marks the D form. Peptide text beside a SMILES is read from it. I, II: the chains in the order shown. Actinocin(1to9) = Cc1c2oc3c(C)ccc(C(=O)[*:2])c3nc-2c(C(=O)[*:1])c(N)c1=O; NMeV = CN[C@H](C(=O)O)C(C)C; Sar = CNCC(=O)O
How the values were obtained:
[1] = Dissociation constant, pKa of the compound; assay type: physicochemical
[2] = test system: Staphylococcus aureus; test: microbe, parasite or virus in culture; conditions: isolate d20A1
[3] = test system: Staphylococcus aureus; test: Antibacterial activity against Staphylococcus aureus NCTC 8325 after 16 to 20 hrs by broth microdilution method; assay type: functional
Method in brief: (§1)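 Broth microdilution in cation-adjusted Mueller Hinton broth. Compounds were serially diluted twofold in DMSO at 50-fold final strength (2% DMSO final). The inoculum was 1 × 10^4 cells per well. Plates were incubated at 37 °C for 16–20 h, and growth was read as absorbance at 600 nm.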

[4] = test system: Staphylococcus aureus; test: Upregulation of mepB gene expression in MBX-1090-resistant Staphylococcus aureus isolate d20A1 at 0.4 ug/ml by RT-PCR analysis relative to wild type; assay type: functional
[5] = test system: Staphylococcus aureus; test: Antibacterial activity against Staphylococcus aureus NCTC 8325 harboring genetic deletion of mepRA gene after 16 to 20 hrs by broth microdilution method; assay type: functional; method in brief: as §1
[6] = test system: Staphylococcus aureus; test: Modulation of ribA gene expression in MBX-1090-resistant Staphylococcus aureus isolate d20A1 at 0.4 ug/ml by RT-PCR analysis relative to wild type; assay type: functional
[7] = test system: Staphylococcus aureus; test: Upregulation of mepA gene expression in MBX-1090-resistant Staphylococcus aureus isolate d20A1 at 0.4 ug/ml by RT-PCR analysis relative to wild type; assay type: functional
[8] = test system: Staphylococcus aureus; test: Antibacterial activity against Staphylococcus aureus NCTC 8325 harboring genetic deletion of mepR gene after 16 to 20 hrs by broth microdilution method; assay type: functional; method in brief: as §1
[9] = test system: Staphylococcus aureus; test: Modulation of ribD gene expression in MBX-1090-resistant Staphylococcus aureus isolate d20A1 at 0.4 ug/ml by RT-PCR analysis relative to wild type; assay type: functional
[10] = test system: Staphylococcus aureus; test: Antibacterial activity against Staphylococcus aureus NCTC 8325 carrying expression vector pG154 with mepA gene after 16 to 20 hrs by broth microdilution method in presence of anhydrous tetracycline; assay type: functional
Method in brief: (§2)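 Broth microdilution in cation-adjusted MHB containing anhydrous tetracycline at 100 ng/ml final to induce the pG154 expression vector. Twofold DMSO compound dilutions were used (2% DMSO final) with 1 × 10^4 cells per well. Incubation was 37 °C for 16–20 h, and absorbance was read at 600 nm.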

[11] = test system: Staphylococcus aureus; test: Antibacterial activity against Staphylococcus aureus NCTC 8325 harboring genetic deletion of mepRA gene and carrying expression vector pG154 after 16 to 20 hrs by broth microdilution method in presence of anhydrous tetracycline; assay type: functional; method in brief: as §2
[12] = test system: Staphylococcus aureus; test: Antibacterial activity against Staphylococcus aureus NCTC 8325 carrying expression vector pG154 after 16 to 20 hrs by broth microdilution method; assay type: functional; method in brief: as §1
[13] = test system: Staphylococcus aureus; test: Antibacterial activity against Staphylococcus aureus NCTC 8325 harboring genetic deletion of mepRA gene and carrying expression vector pG154 with mepA gene after 16 to 20 hrs by broth microdilution method in presence of anhydrous tetracycline; assay type: functional; method in brief: as §2
[14] = test system: Staphylococcus aureus; test: Antibacterial activity against Staphylococcus aureus NCTC 8325 carrying expression vector pG154 with mepA gene after 16 to 20 hrs by broth microdilution method; assay type: functional; method in brief: as §1
[15] = test system: Staphylococcus aureus; test: Antibacterial activity against Staphylococcus aureus NCTC 8325 carrying expression vector pG154 after 16 to 20 hrs by broth microdilution method in presence of anhydrous tetracycline; assay type: functional; method in brief: as §2
[16] = test system: Staphylococcus aureus; test: Antibacterial activity against Staphylococcus aureus NCTC 8325 harboring genetic deletion of mepRA gene and carrying expression vector pG154 after 16 to 20 hrs by broth microdilution method; assay type: functional; method in brief: as §1
[17] = test system: Staphylococcus aureus; test: Antibacterial activity against Staphylococcus aureus NCTC 8325 harboring genetic deletion of mepRA gene and carrying expression vector pG154 with mepA gene after 16 to 20 hrs by broth microdilution method; assay type: functional; method in brief: as §1
[18] = test system: Staphylococcus aureus; test: Antibacterial activity against Staphylococcus aureus NCTC 8325 after 16 to 20 hrs by broth microdilution method in presence of efflux pump inhibitor reserpine; assay type: functional
Method in brief: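 Broth microdilution in cation-adjusted MHB with reserpine at 20 µg/ml final in the medium as efflux inhibitor. Twofold DMSO dilutions were made (2% DMSO final) with 1 × 10^4 cells per well. Incubation was 37 °C for 16–20 h, with growth read at 600 nm.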

[19] = test system: Staphylococcus aureus; test: Modulation of ribH gene expression in MBX-1090-resistant Staphylococcus aureus isolate d20A1 at 0.4 ug/ml by RT-PCR analysis relative to wild type; assay type: functional
[20] = test system: Staphylococcus aureus; test: Downregulation of protein A gene expression in MBX-1090-resistant Staphylococcus aureus isolate d20A1 at 0.4 ug/ml by RT-PCR analysis relative to wild type; assay type: functional
[21] = test system: Staphylococcus aureus; test: Upregulation of conventional hypothetical protein mRNA expression in MBX-1090-resistant Staphylococcus aureus isolate d20A1 at 0.4 ug/ml by RT-PCR analysis relative to wild type; assay type: functional
[22] = test system: Staphylococcus aureus; test: Modulation of ribE gene expression in MBX-1090-resistant Staphylococcus aureus isolate d20A1 at 0.4 ug/ml by RT-PCR analysis relative to wild type; assay type: functional
[23] = Selectivity ratio of MIC for MBX-1090-resistant Staphylococcus aureus isolate d20A1 to MIC for Staphylococcus aureus NCTC 8325; assay type: functional
Method in brief: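 Ratio of resistant-mutant MIC to NCTC 8325 MIC. Both MICs came from broth microdilution in cation-adjusted MHB with 2% DMSO final and 1 × 10^4 cells per well, incubated at 37 °C for 16–20 h and read at 600 nm.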

[24] = test system: Staphylococcus aureus; test: Induction of mepA gene expression in Staphylococcus aureus NCTC 8325 at 0.125 ug/ml by RT-PCR analysis; assay type: functional, organism-based
Method in brief: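 S. aureus overnight culture diluted 1/200 in TSB and grown at 37 °C with shaking (250 rpm) to OD600 0.3. Triplicate 5 ml aliquots were exposed to compound or DMSO (2% final) for 3 h at 37 °C. RNA was purified and DNase-treated; 1 µg was reverse-transcribed with random hexamers, with a no-RT control. mepA signal was normalized to rho, untreated set to 1; three experiments, SD.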

[25] = test system: Staphylococcus aureus; test: Induction of mepR gene expression in Staphylococcus aureus NCTC 8325 at 0.125 ug/ml by RT-PCR analysis; assay type: functional, organism-based
[26] = test system: Staphylococcus aureus; test: Selectivity ratio of MIC for Staphylococcus aureus NCTC 8325 to MIC for Staphylococcus aureus NCTC 8325 in presence of efflux pump inhibitor reserpine; assay type: functional
Method in brief: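 MICs by modified broth microdilution in cation-adjusted Mueller Hinton broth. Twofold dilutions were made in DMSO at 50× (2% DMSO final), with 1 × 10^4 cells per well. Growth was read as A600 after 16–20 h at 37 °C. Reserpine was added to the medium at 20 µg/ml final to inhibit efflux.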

pKa [1]: 11.6
SMILES: N=C(N)c1ccc(-c2cc3ccc(C(=N)N)cc3[nH]2)cc1 [DAPI]

SMILES: CO[C@@H]1[C@@H](OC(N)=O)[C@@H](O)[C@H](Oc2ccc3c(O)c(NC(=O)c4ccc(O)c(CC=C(C)C)c4)c(=O)oc3c2C)OC1(C)C [NOVOBIOCIN]
MIC [2]: 0.125 µg/mL (≈ 0.204 µM) | MIC [3]: 0.125 µg/mL (≈ 0.204 µM)

SMILES: CC1(C)S[C@@H]2[C@H](NC(=O)[C@H](N)c3ccccc3)C(=O)N2[C@H]1C(=O)O [AMPICILLIN]
MIC [2]: 0.0625 µg/mL (≈ 0.179 µM) | MIC [3]: 0.0625 µg/mL (≈ 0.179 µM)

SMILES: Cc1c2oc3c(C)ccc(C(=O)N[C@@H]4C(=O)N[C@H](C(C)C)C(=O)N5CCC[C@H]5C(=O)N(C)CC(=O)N(C)[C@@H](C(C)C)C(=O)O[C@@H]4C)c3nc-2c(C(=O)N[C@@H]2C(=O)N[C@H](C(C)C)C(=O)N3CCC[C@H]3C(=O)N(C)CC(=O)N(C)[C@@H](C(C)C)C(=O)O[C@@H]2C)c(N)c1=O [DACTINOMYCIN] (I: T[dV]P[Sar][NMeV] / II: T[dV]P[Sar][NMeV]; ester I:1-I:C, II:1-II:C; linker I:N-II:N via Actinocin(1to9))
MIC [2]: 0.625 µg/mL (≈ 0.498 µM) | MIC [3]: 0.625 µg/mL (≈ 0.498 µM)

SMILES: Cc1onc(-c2ccccc2)c1C(=O)N[C@@H]1C(=O)N2[C@@H]1SC(C)(C)[C@@H]2C(=O)O [OXACILLIN]
MIC [2]: 0.125 µg/mL (≈ 0.311 µM) | MIC [3]: 0.125 µg/mL (≈ 0.311 µM)

SMILES: CN(C)[C@@H]1C(O)=C(C(N)=O)C(=O)[C@@]2(O)C(O)=C3C(=O)c4c(O)cccc4[C@@](C)(O)[C@H]3C[C@@H]12 [TETRACYCLINE]
MIC [2]: 0.5 µg/mL (≈ 1.13 µM) | MIC [3]: 0.5 µg/mL (≈ 1.13 µM)

SMILES: c1cc2cc(-c3ccc(-c4cc5ccc(C6=NCCN6)cc5[nH]4)cc3)[nH]c2cc1C1=NCCN1
MIC [2]: 0.5 µg/mL (≈ 1.12 µM) | fold change (FC) [4]: 4.2 | MIC [5]: 0.5 µg/mL (≈ 1.12 µM) | fold change (FC) [6]: 1.2 | fold change (FC) [7]: 8.7 | MIC [8]: 0.25 µg/mL (≈ 0.562 µM) | fold change (FC) [9]: 1.3 | MIC [10]: 0.25 µg/mL | MIC [11]: 0.5 µg/mL | MIC [12]: 0.5 µg/mL (≈ 1.12 µM) | MIC [13]: 8 µg/mL | MIC [14]: 0.5 µg/mL (≈ 1.12 µM) | MIC [15]: 1 µg/mL | MIC [16]: 0.5 µg/mL (≈ 1.12 µM) | MIC [17]: 0.25 µg/mL (≈ 0.562 µM) | MIC [3]: 0.25 µg/mL (≈ 0.562 µM) | MIC [18]: 0.125 µg/mL | fold change (FC) [19]: 2.1 | pKa [1]: 9.6 | fold change (FC) [20]: 3.1 | fold change (FC) [21]: 6.8 | fold change (FC) [22]: 1.2

SMILES: CN[C@@H]1[C@H](O[C@H]2[C@H](O[C@H]3[C@H](O)[C@@H](O)[C@H](N=C(N)N)[C@@H](O)[C@@H]3N=C(N)N)O[C@@H](C)[C@]2(O)C=O)O[C@@H](CO)[C@H](O)[C@H]1O [STREPTOMYCIN]
MIC [2]: 128 µg/mL (≈ 220 µM) | Selectivity ratio [23]: 4 | MIC [3]: 32 µg/mL (≈ 55 µM)

SMILES: CC(=O)O[C@H]1C[C@@]2(C)[C@@H](C[C@@H](O)[C@H]3[C@@]4(C)CC[C@@H](O)[C@@H](C)[C@@H]4CC[C@@]32C)/C1=C(\CCC=C(C)C)C(=O)O [FUSIDIC ACID]
MIC [2]: 0.0625 µg/mL (≈ 0.121 µM) | MIC [3]: 0.0625 µg/mL (≈ 0.121 µM)

SMILES: COc1cc(Cc2cnc(N)nc2N)cc(OC)c1OC [TRIMETHOPRIM]
MIC [2]: 3.12 µg/mL (≈ 10.8 µM) | MIC [3]: 3.12 µg/mL (≈ 10.8 µM)

SMILES: c1cc2cc(-c3ccc(-c4cc5ccc(C6=NCCCN6)cc5[nH]4)cc3)[nH]c2cc1C1=NCCCN1
MIC [2]: 0.5 µg/mL (≈ 1.06 µM) | MIC [5]: 0.5 µg/mL (≈ 1.06 µM) | MIC [8]: 0.25 µg/mL (≈ 0.529 µM) | Activity [24]: Active | MIC [10]: 0.125 µg/mL | MIC [11]: 0.5 µg/mL | MIC [12]: 0.5 µg/mL (≈ 1.06 µM) | MIC [13]: 0.125 µg/mL | MIC [14]: 0.5 µg/mL (≈ 1.06 µM) | Activity [25]: Active | MIC [15]: 0.5 µg/mL | MIC [16]: 0.5 µg/mL (≈ 1.06 µM) | MIC [17]: 0.5 µg/mL (≈ 1.06 µM) | MIC [3]: 0.5 µg/mL (≈ 1.06 µM) | Selectivity ratio [26]: 4 | MIC [18]: 0.125 µg/mL | pKa [1]: 12.8

SMILES: CC[C@H]1OC(=O)[C@H](C)[C@@H](O[C@H]2C[C@@](C)(OC)[C@@H](O)[C@H](C)O2)[C@H](C)[C@@H](O[C@@H]2O[C@H](C)C[C@H](N(C)C)[C@H]2O)[C@](C)(O)C[C@@H](C)C(=O)[C@H](C)[C@@H](O)[C@]1(C)O [ERYTHROMYCIN]
MIC [2]: 0.5 µg/mL (≈ 0.681 µM) | MIC [3]: 1 µg/mL (≈ 1.36 µM)

— ChEMBL document CHEMBL1157072 (Bioorg Med Chem, 2010)
